A short description of data set [1]: Stability in mouse serum assessed as intact compound remaining at 20 uCi after 40 mins by size-exclusion HPLC analysis. The data set is classed as ADME, cell-free. Conditions: read-out: Stability. A digest of the protocol: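 The compound was incubated in mouse serum, which lacks circulating SHBG. Aliquots were analysed on size-exclusion HPLC (TSK3000; phosphate/Na2SO4 buffer, pH 6.8, then an acetonitrile gradient). Extracts were analysed by C18 reversed-phase HPLC to measure intact compound remaining over time.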

Data set [2] deals with OVCAR-3. The data set is described as follows: Cellular uptake in human OVCAR-3 cells expressing androgen receptor assessed as ratio of [125I]UdR to thymidine incorporation in DNA at 1.75 uCi/mL after 24 hrs by gamma counting. It counts as ADME, cell-based. Conditions: ovcar-3, 24 h. A digest of the protocol:
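OVCAR-3 cells treated with the radioligand; fraction of DNA thymidine replaced by 125IUdR determined after 24 h.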
On the technique in general: Dividing cells build labelled thymidine or BrdU into new DNA.

Data set [3] is described as follows: Biodistribution in tumor of athymic NCr mouse xenografted with human OVCAR-3 cells assessed per gram of tissue at an average 39.5 uCi/dose, ip administered 9 days after tumor implantation as six fractionated doses every 4 days measured after 2 weeks of last dose by gamma counting. It counts as ADME, organism-based, Neoplasm. Conditions: in vivo, 336 h. A digest of the protocol: (§1)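 OVCAR-3-bearing and healthy athymic mice given fractionated ip doses on the six-dose every-4-days schedule; tissues, tumor and lavaged cells γ-counted at necropsy, %ID/g; DNA-bound 125I in cells measured as cpm/cell.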

The subject of another data set is Spleen. The data set is described as follows: Biodistribution in spleen of athymic NCr mouse xenografted with human OVCAR-3 cells assessed per gram of tissue at an average 39.5 uCi/dose, ip administered 9 days after tumor implantation as six fractionated doses every 4 days measured after 2 weeks of last dose by gamma counting. It counts as ADME, organism-based. Conditions: in vivo, 336 h. A digest of the protocol:
as §1
Background: In xenograft studies the graft and the host belong to different species.

A further data set relates to Liver. The data set is described as follows: Biodistribution in liver of athymic NCr mouse xenografted with human OVCAR-3 cells assessed per gram of tissue at an average 39.5 uCi/dose, ip administered 9 days after tumor implantation as six fractionated doses every 4 days measured after 2 weeks of last dose by gamma counting. The data set is classed as ADME, organism-based. Conditions: in vivo, 336 h. A digest of the protocol:
as §1

The nature of data set [4]: Ratio of drug level in tumor to spleen in athymic NCr mouse xenografted with human OVCAR-3 cells at 180 uCi, ip administered 9 days after tumor implantation as six fractionated doses every 4 days measured after 24 hrs by gamma counting. The data set is classed as ADME, organism-based. As to conditions: in vivo; call rule not given here.
Data set [5] in a line: Chemical stability in RPMI-1640 serum-free medium assessed as compound hydrolysis at 12.2 uCi after 24 hrs by HPLC analysis. It counts as physicochemical. Conditions: read-out: Activity.
The nature of data set [6]: Ratio of drug level in tumor to uterus in athymic NCr mouse xenografted with human OVCAR-3 cells at 180 uCi, ip administered 9 days after tumor implantation as six fractionated doses every 4 days measured after 1.5 hrs by gamma counting. The data set is classed as ADME, organism-based. As to conditions: in vivo.
For data set [7], the target named is T1, Sex hormone-binding globulin (Oryctolagus cuniculus, UniProt P15196).
T1 sequence (P15196 whole entry): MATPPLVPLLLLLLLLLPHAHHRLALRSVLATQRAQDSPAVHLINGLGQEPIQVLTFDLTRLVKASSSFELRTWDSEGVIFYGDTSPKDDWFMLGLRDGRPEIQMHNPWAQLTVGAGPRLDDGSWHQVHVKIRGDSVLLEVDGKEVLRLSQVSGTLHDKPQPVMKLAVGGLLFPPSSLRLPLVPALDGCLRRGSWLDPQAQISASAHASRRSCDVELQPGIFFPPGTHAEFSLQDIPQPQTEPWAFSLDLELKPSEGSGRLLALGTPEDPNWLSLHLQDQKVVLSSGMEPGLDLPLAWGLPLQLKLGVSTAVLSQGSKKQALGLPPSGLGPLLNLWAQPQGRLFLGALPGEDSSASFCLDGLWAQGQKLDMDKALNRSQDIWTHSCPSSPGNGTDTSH
The data set is described as follows: Binding affinity to rabbit sex hormone binding globulin at 10 to 20 uCi/mL after 60 mins by size-exclusion HPLC analysis. The data set is classed as ADME. As to conditions: 1 h. A digest of the protocol:
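Radioligand incubated 60 min in rabbit serum; size-exclusion HPLC as for SHBG binding (phosphate/Na2SO4 pH 6.8, then CH3CN gradient) for SHBG-bound peak, with extracts run on C18 for intact compound.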
A general note: SEC sorts molecules by how far they enter the pores of the column.

For data set [8], the system named is OVCAR-3. The data set is described as follows: Stability in human OVCAR-3 cells expressing androgen receptor assessed as half life at 0.1 uCi/mL by silica gel instant thin layer chromatography. The data set is classed as ADME, cell-based. A digest of the protocol: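 Breakdown was followed with proliferating NIH:OVCAR-3 cells grown in complete RPMI-1640 medium. The distribution of radioactive products released into the culture medium (parent compound, 125IUdR and its 3′-succinate) was measured over time. Half-life was estimated from the time course.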

Data set [9] can be described thus: Stability in rabbit serum assessed as half life at 10 to 20 uCi/mL by reversed phase HPLC analysis. It counts as ADME, cell-free, Oryctolagus cuniculus. A digest of the protocol: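 The compound was incubated with rabbit or human serum at ambient temperature, and aliquots were taken at 1, 5 and 24 h. Aliquots were run on size-exclusion HPLC (TSK3000; 0.1 M potassium phosphate/0.1 M Na2SO4, pH 6.8, then an acetonitrile gradient). Extracts were run on C18 reversed-phase HPLC (water/acetonitrile with 0.07% TFA). Half-lives came from a monoexponential fit.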

The subject of data set [10] is OVCAR-3. The experiment in a line: Antitumor activity against human OVCAR-3 cells xenografted in athymic NCr mouse assessed as reduction of tumor size in peritoneum at 180 uCi, ip administered 9 days after tumor implantation as six fractionated doses every 4 days measured after 2 weeks of last dose by gamma counting. It counts as functional. The arrangement: scale not given: the % may be the effect or the level left. A digest of the protocol: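 OVCAR-3 ip xenografts in athymic mice; six fractionated ip doses every 4 days, total 180 μCi/mouse, with PBS or vehicle ip controls. Nonadherent tumor cells recovered by peritoneal lavage at necropsy, counted and pellet-weighed.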

Molecules are shown by their SMILES.

Consider `C[C@]12CCC(=O)C[C@@H]1CC[C@@H]1[C@@H]2CC[C@]2(C)[C@@H](OC(=O)CCC(=O)O[C@H]3C[C@H](n4cc([125I])c(=O)[nH]c4=O)O[C@@H]3COP(=O)(O)O)CC[C@@H]12`, for which the remaining at 40 min, 20 uCi in [1] was found to be 60%. For the same compound, the Ratio in the data set on OVCAR-3 [2] was 0.002. Besides, the Drug uptake in data set [3] was determined as 2.892 %ID; with Spleen, 0.043 %ID; in the data set on Liver it was 0.017 %ID.
Turning to `C[C@]12CCC(=O)C[C@@H]1CC[C@@H]1[C@@H]2CC[C@]2(C)[C@@H](OC(=O)CCC(=O)O[C@H]3C[C@H](n4cc([125I])c(=O)[nH]c4=O)O[C@@H]3CO)CC[C@@H]12`, the Ratio in data set [4] was 27.4; in data set [6], 1.4. In addition, the degraded at 24 h, 12.2 uCi in [5] was determined as 30%. In addition, the Activity result in data set [7] is given as “Active”; in the data set on OVCAR-3 [10] it was 70%. Further, the values for the t1/2 (in the data set on OVCAR-3 [8]; in data set [9]) were 3.2 h and 5.7 h, respectively.

The record behind these values is ChEMBL document CHEMBL1155242, “Radiolabeled 5-iodo-3'-O-(17beta-succinyl-5alpha-androstan-3-one)-2'-deoxyuridine and its 5'-monophosphate for imaging and therapy of androgen receptor-positive cancers: synthesis and biological evaluation” (J Med Chem, 2009).
